Laboratory results: ChEMBL document CHEMBL1811814, “Synthesis and evaluation of indole, pyrazole, chromone and pyrimidine based conjugates for tumor growth inhibitory activities--development of highly efficacious cytotoxic agents” (Eur J Med Chem, 2010)

Experiments:
Format in all cases: organism-based
Mus musculus [1] = assay: Toxicity in mouse assessed as mouse survival at 100 mg/kg, ip qd on day 19; design: dose 100 mg/kg, route intraperitoneal; settings: in vivo
Method in brief: (§1)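 Female athymic nude mice were given intraperitoneal injections of 400, 200 or 100 mg/kg, one mouse per dose level. Body weight loss was monitored, and survival was recorded after 19 days.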

Mus musculus [2] = assay: Toxicity in mouse assessed as mouse survival at 25 mg/kg, ip qd on day 19; design: dose 25 mg/kg, route intraperitoneal; settings: in vivo
Mus musculus [3] = assay: Toxicity in mouse assessed as mouse survival at 200 mg/kg, ip qd on day 19; design: dose 200 mg/kg, route intraperitoneal; settings: in vivo; method in brief: as §1
[4] = Toxicity in mouse assessed as mouse survival administered intraperitoneally once daily measured after 19 days; settings: in vivo, ip; method in brief: as §1
Mus musculus [5] = assay: Toxicity in mouse assessed as mouse survival at 400 mg/kg, ip qd on day 19; design: dose 400 mg/kg, route intraperitoneal; settings: in vivo; method in brief: as §1
Mus musculus [6] = assay: Toxicity in mouse assessed as mouse survival at 50 mg/kg, ip qd on day 19; design: dose 50 mg/kg, route intraperitoneal; settings: in vivo

Row | SMILES | Activity (Mus musculus [1]) | Activity (Mus musculus [2]) | Activity (Mus musculus [3]) | MTD at 456 h [4] [mg/kg] | Activity (Mus musculus [5]) | Activity (Mus musculus [6])
1 | O=C1NC(=O)C(=Cc2cn(Cc3ccccc3)c3ccccc23)C(=O)N1 | Toxic | Non-toxic | Toxic | 50 | Toxic | Non-toxic
2 | CN1C(=O)C(=Cc2cn(Cc3ccccc3)c3ccccc23)C(=O)N(C)C1=O | Non-toxic | – | Non-toxic | 400 | Non-toxic | –
